Measurements taken from PubChem BioAssay AID651938 (NMMLSC, 2012).

Molecular target: Fluorogen activating protein scFv HL1.1-TO1 (AM2.2, synthetic construct)
Assay: competition with TO1-2p for soluble AM2.2 – biochemical, soluble FAP, fluorescence competition, artefact control for beta2AR internalization ligand project, dose response (AID 651938)
Conditions: Soluble FAP AM2.2 with TO1-2p fluorogen
In short: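 material = soluble purified FAP AM2.2 | buffer or medium = cPBS | reagent = fluorogen TO1-2p at ten times its Kd | dosing = serial dilution series, water-diluted DMSO stocks | read-out basis = EC50 from variable-slope sigmoidal curve fit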

SMILES	EC50 [µM]
Cc1ccc(S(=O)(=O)N(C)CC(=O)N2CCN(c3ccccn3)CC2)cc1	19.8
CN(CC(=O)N1CCN(c2ccccn2)CC1)S(=O)(=O)c1ccc(Cl)cc1	2.73
